# Assay outcomes deposited in PubChem by several laboratories.
# The list is not random: actives were taken first. Their share in the collection is about 1.9%.
# Rce1 inh: inhibitors of yeast Ras-converting enzyme | AID 2563 | calls only | hit rate 0.27% among 290,000 | yeast membranes, quenched prenylated peptide cleavage fluorescence;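 active = fall in fluorescence gain of 50% or more versus controls, with final raw signal at or below 3038400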;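 also: plate controls were neutral control wells for no effect and wells lacking membranes for full effect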
# Target sequence (Q03530 whole entry, looked up): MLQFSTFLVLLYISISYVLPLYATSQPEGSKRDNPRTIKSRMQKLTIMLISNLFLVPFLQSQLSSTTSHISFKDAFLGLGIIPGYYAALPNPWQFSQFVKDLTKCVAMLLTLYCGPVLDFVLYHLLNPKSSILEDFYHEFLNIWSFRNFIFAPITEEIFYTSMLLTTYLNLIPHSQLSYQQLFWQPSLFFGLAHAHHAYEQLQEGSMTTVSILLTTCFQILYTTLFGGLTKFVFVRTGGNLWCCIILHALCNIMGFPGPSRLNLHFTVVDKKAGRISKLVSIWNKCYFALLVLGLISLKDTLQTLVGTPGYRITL
# KLK7 zymogen act: proKLK7 (human) activation, primary screen; hit rate 0.9% among 370,000; purified proKLK7, EDANS-DABCYL substrate fluorescence; 100% is mature enzyme control, 0% vehicle; P49862; AID 652039; activation, % at 7 µM;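 active = activation above the mean of all tested compounds plus 3 SD, computed per campaign excluding outliers beyond control limits, cut at about 13% in these data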
# T cell HTS: T cell immune modulators affecting CD8 T cell-vesicle binding. 2C CD8+ T cell-vesicle binding, flow cytometry; active compounds read low. hit rate 0.068% among 330,000. response (vesicle binding), % at 7 µM. AID 2052;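 active = response, share of CD8 T cells binding vesicles, and their 90th percentile fluorescence all below set limits, cut at about 80% in these data, passing the limit was not always enough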;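 also: values below 100% mean blocked vesicle binding to the CD8+ T cells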
#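 Assay system: 2C TCR transgenic mouse naive CD8+ T cells, MACS-purified | Read-out: CD8+ gate FL2 mean fluorescence as % of same-row positive control | Signal: High-throughput flow cytometry with anti-B7-1 and anti-CD8 staining | Timing: Binding step 1.5 h, 37 °C, antibody labelling 20 min, ice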
# V-ATPase pHluor: alters yeast V-ATPase proton transport. response, % at 10 µM. hit rate 0.37% among 350,000. S. cerevisiae, pHLuorin cytosolic pH fluorescence; in the data active = response mostly above about 7.3%, no sharp cut-off; inactive = mostly below about 5.4%; also: actives read high
# Yeast superoxide: yeast age-related superoxide inhibition as caloric restriction mimetic | S. cerevisiae aged cells, superoxide DHE fluorescence; active compounds read low | superoxide response (% of plate mean), % at 10 µM | hit rate 0.18% among 330,000;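 active = superoxide response under a set limit, about three screen SD below normal, cut at about 65% in these data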;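 also: yeast aged for seven days with compound at 30 °C before DHE staining; 100% = average MFI of all compound-treated wells on the plate with controls excluded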
# beta cell repl: inducers of beta-cell replication in MIN6 cells; hit rate 0.29% among 330,000; proliferation, % at 10 µM; MIN6 cells proliferation, ATPlite luminescence, 48 h; cells starved in 0.2% serum; 100% = growth in 10% serum; AID 2380;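 active = compounds whose signal lies at least 3.5 SD above the mean of all wells on their plate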;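 also: 0% = DMSO-treated cells in low-serum medium and 100% = 10% serum control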
# proKLK7 act conf: proKLK7 activation, confirmation; purified proKLK7, EDANS-DABCYL substrate fluorescence; scaled: vehicle 0, mature enzyme 100; shares compounds with KLK7 zymogen act; hit rate 68% among 3,200; activation, % at 7 µM;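 active = activation, as change over the incubation, above the mean of all tested compounds plus 3 SD, cut at about 13% in these data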
# EDANS interfere: fluorescence interference counter-screen for KLK7 activators. shares compounds with KLK7 zymogen act. EDANS-DABCYL substrate fluorescence interference, no enzyme, 4 h; solvent 0%, active enzyme control 100%. activation, % at 7 µM. hit rate 80% among 3,200. AID 686952;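 active = activation above the all-compound mean plus 3 SD, ignoring values outside control-based bounds, cut at about 4.8% in these data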;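 also: value is the 4 h activation minus the activation read at time zero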
# The depositor's hits bear a star; i = inactive; x = no result given.
SMILES,Rce1 inh,KLK7 zymogen act,T cell HTS,V-ATPase pHluor,Yeast superoxide,beta cell repl,proKLK7 act conf,EDANS interfere
COC(=O)[C@]12C[C@H](CC(=O)NCc3cccc4ccccc34)C(=O)N(CCc3ccc(OC)c(OC)c3)C1=C[C@H](COCc1ccccc1)O[C@@H]2C,x,0.0,x,x,x,x,x,x
Cc1cc(NC(=O)c2ccc(S(=O)(=O)N(C)CC3CCCO3)cc2)no1 (stereo unspecified),i,-0.3,215.3,-0.9,91.1,-0.8,x,x
CCN1CCCC1Cn1cnc2c([nH]c3ccc(OC)cc32)c1=O (stereo unspecified),i,23.8*,381.7,3.1,100.3,3.1,9.4,10.3*
O=c1oc2cc(O)ccc2cc1-c1ccccc1,i,71.7*,337.9,-1.1,98.8,0.6,65.8*,77.0*
O=C(NC1CC1)c1cccc(-c2cncc3nccn23)c1,x,16.4*,x,x,x,x,7.2,11.0*
COc1ccccc1-c1nnc(SC2CCc3ccccc3NC2=O)s1 (stereo unspecified),i,12.9*,614.1,2.4,102.0,-2.5,-4.0,6.3*
CN(C)CCCNC1=CC(=O)OC12CCCCC2,i,-0.6,360.7,2.2,93.8,2.4,x,x
O=[N+]([O-])c1ccc2c([N+](=O)[O-])ccc3c2c1CC3,x,-0.6,x,-0.9,x,x,x,x
CC(=O)Nc1ccc(-c2cc(C(=O)O)c3ccc(C)cc3n2)cc1,x,17.1*,772.8,3.2,98.9,-1.5,17.3*,27.5*
O=C(Cn1ccc(=O)[nH]c1=O)c1ccc([N+](=O)[O-])o1,x,0.1,x,-0.9,x,x,x,x
CC[C@]12c3[nH]c4cc(-c5ccco5)ccc4c3CCN1C(=O)[C@@H](CC(=O)NCCCn1ccnc1)C[C@@H]2C(=O)N1CCN(C(=O)C2CC2)CC1,x,68.6*,x,1.2,121.2,x,54.0*,53.2*
CCOc1c2ccc(C(=O)NCc3ccco3)cc2nn1CC,i,21.7*,476.6,-0.9,106.2,-3.4,18.9*,19.9*
CCOC(=O)N1CCN(C(=O)c2ccc(CS(=O)Cc3ccccc3Cl)o2)CC1 (stereo unspecified),i,-0.5,138.7,1.4,83.5,4.7,x,x
CCOC(=O)c1cc(=O)n2c(nc3ccccc32)[nH]1,i,22.6*,465.5,-1.0,100.7,1.6,76.7*,78.5*
CCOC(=O)C1CCN(C(=O)Nc2ccc3nccnc3c2)CC1,i,14.2*,377.8,-2.3,84.5,-1.8,71.4*,70.8*
CCCNc1cc(C)c(C#N)c2nc3ccccc3n12,x,6.6,304.4,2.0,98.5,-1.3,x,x
O=c1cc(CSc2n[nH]c(=O)n2C2CC2)c2ccc(O)cc2o1,i,-0.8,682.1,2.9,98.9,-0.3,x,x
CCOC(=O)N1CCN(S(=O)(=O)c2ccc(C(=O)Nc3sc4c(c3C(N)=O)CC(C)(C)NC4(C)C)cc2)CC1,i,56.9*,219.9,0.3,100.2,-6.6,-32.6,-5.1
O=C(CN1CCN(c2ccc([N+](=O)[O-])cc2)CC1)Nc1nccs1,i,-0.2,476.1,-2.5,95.2,-2.0,x,x
CC1CCCCC12NC(=O)N(CC(=O)Nc1ccc(OC(F)F)cc1)C2=O (stereo unspecified),x,0.2,178.5,3.3,93.4,-1.8,x,x
O=C(Nc1ccc2ccccc2n1)c1ccccc1Cl,i,-0.3,258.6,0.4,117.3,-4.4,x,x
CN1C(=O)SC(Nc2cccc3ccccc23)C1=O (stereo unspecified),i,74.4*,911.7,0.0,97.3,-0.4,88.1*,85.1*
COc1ccccc1C=C1CCc2ccccc2C1=O,x,-1.4,x,x,x,x,x,x
CC1(C)CC(=O)C2=C(C1)OC(N)=C(C#N)C2c1ccccc1[N+](=O)[O-] (stereo unspecified),i,17.1*,345.5,-0.6,116.7,-1.8,12.2,13.3*
CC1(C)Cc2ccccc2C(CSc2ccccc2C(=O)O)=N1,i,-0.5,354.6,0.2,87.8,-3.5,x,x
CC(=O)Nc1ccc(-c2cc(C(=O)O)c3cc4ccccc4cc3n2)cc1,x,1.2,x,0.0,x,x,x,x
